From ChEMBL document CHEMBL3414544, “PAINS in the assay: chemical mechanisms of assay interference and promiscuous enzymatic inhibition observed during a sulfhydryl-scavenging HTS” (J Med Chem, 2015)
Calls of active or inactive are those of the source.

Experiments:
[1] = biological target: T1, Histone acetyltransferase RTT109 (Saccharomyces cerevisiae (strain ATCC 204508 / S288c) (Baker's yeast)) (UniProt Q07794); test: Inhibition of Vps75-stimulated recombinant Saccharomyces cerevisiae histone acetyltransferase Rtt109 assessed as H3K56 acetylated product at […] after 45 mins by Slot bolt inhibiton assay
T1 sequence (whole entry): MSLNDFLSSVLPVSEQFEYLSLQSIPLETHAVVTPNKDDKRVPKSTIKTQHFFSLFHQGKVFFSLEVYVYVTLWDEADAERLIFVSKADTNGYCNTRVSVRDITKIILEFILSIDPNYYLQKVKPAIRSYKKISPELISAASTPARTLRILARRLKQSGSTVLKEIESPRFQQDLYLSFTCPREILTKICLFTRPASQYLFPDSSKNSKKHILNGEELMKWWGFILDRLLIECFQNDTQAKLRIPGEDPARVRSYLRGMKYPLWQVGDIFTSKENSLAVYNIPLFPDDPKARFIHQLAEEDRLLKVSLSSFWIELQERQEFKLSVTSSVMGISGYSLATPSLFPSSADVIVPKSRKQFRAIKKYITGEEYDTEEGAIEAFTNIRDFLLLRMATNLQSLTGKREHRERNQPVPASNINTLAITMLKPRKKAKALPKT

[2] = Fluorescence quenching assessed as fluorescence signal reduction at 10 uM after 10 mins; assay type: physicochemical
Summary of the method: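 CPM (20 μM final) and CoA (5 μM final) reacted to completion in assay buffer (stable plateau, usually ~5 min); adduct solution added to wells preplated with compound; shaken 5 min, equilibrated 5 min at room temperature; fluorescence intensity read as percent signal reduction versus DMSO controls. Flagged as quencher at >20% signal reduction at 10 μM final compound.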

[3] = biological target: Histone acetyltransferase GCN5 (Saccharomyces cerevisiae S288c) (UniProt Q03330); test: Inhibition of yeast histone acetyltransferase Gcn5-Ada2-Ada3 complex using tetramer and [3H]-acetyl-CoA assessed as acetate incorporation […] by liquid scintillation counting in presence of 1 mM DTT
[4] = biological target: Histone acetyltransferase GCN5 (Saccharomyces cerevisiae S288c, UniProt Q03330); test: Inhibition of yeast histone acetyltransferase Gcn5-Ada2-Ada3 complex using tetramer and [3H]-acetyl-CoA assessed as acetate incorporation after 30 mins by liquid scintillation counting
[5] = biological target: T1, Histone acetyltransferase RTT109 (Saccharomyces cerevisiae (strain ATCC 204508 / S288c) (Baker's yeast)); test: Inhibition of Vps75-stimulated recombinant Saccharomyces cerevisiae histone acetyltransferase Rtt109 using [3H]-acetyl-CoA assessed as acetate incorporation […] by liquid scintillation counting in presence of 1 mM DTT
[6] = Fluorescence quenching in HTS buffer assessed as fluorescence signal reduction at 10 uM after 10 mins; assay type: physicochemical
[7] = biological target: T2, Histone acetyltransferase p300 (Homo sapiens, UniProt Q09472); test: Inhibition of recombinant histone acetyltransferase p300 (unknown origin) using dH3-H4 tetramer and [3H]-acetyl-CoA assessed as acetate incorporation […] by liquid scintillation counting
[8] = biological target: T2, Histone acetyltransferase p300; test: Inhibition of recombinant histone acetyltransferase p300 (unknown origin) using dH3-H4 tetramer and [3H]-acetyl-CoA assessed as acetate incorporation after 5 mins by liquid scintillation counting in presence of 1 mM DTT
[9] = biological target: T1, Histone acetyltransferase RTT109 (Saccharomyces cerevisiae (strain ATCC 204508 / S288c) (Baker's yeast)); test: Inhibition of Vps75-stimulated recombinant Saccharomyces cerevisiae histone acetyltransferase Rtt109 assessed as H3K27 acetylated product at […] after 45 mins by Slot bolt inhibiton assay
[10] = Fluorescence quenching in HTS buffer with 20 uM 7-diethylamino-3-(4'-maleimidyl-phenyl)-4-methylcoumarin assessed as fluorescence signal reduction at 10 uM after 10 mins; assay type: physicochemical
[11] = Fluorescence quenching in HTS buffer with […] CoA assessed as fluorescence signal reduction at 10 uM after 10 mins; assay type: physicochemical
[12] = biological target: T3, Histone acetyltransferase RTT109 (Saccharomyces cerevisiae (strain ATCC 204508 / S288c) (Baker's yeast), UniProt Q07794); test: Inhibition of Vps75-stimulated recombinant Saccharomyces cerevisiae histone acetyltransferase Rtt109 using Asf1-dH3-H4 as substrate assessed as coenzyme A production after 45 mins by CPM based HTS assay
T3 sequence (Q07794 whole entry): T1 sequence (whole entry)
Summary of the method: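 Recombinant Rtt109–Vps75 at 50 nM, with Asf1–dH3–H4 as substrate and acetyl-CoA as acetyl donor. Buffer contained freshly prepared 0.01% Triton X-100. The CoA product was detected by fluorescence of its CPM adduct. Plates had Z′ ≥0.5. IC50 came from a four-parameter variable-slope fit.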

[13] = biological target: T3, Histone acetyltransferase RTT109; test: Inhibition of Vps75-stimulated recombinant Saccharomyces cerevisiae histone acetyltransferase Rtt109 using [3H]-acetyl-CoA assessed as acetate incorporation after 30 mins by liquid scintillation counting

T2 sequence (Q09472 whole entry): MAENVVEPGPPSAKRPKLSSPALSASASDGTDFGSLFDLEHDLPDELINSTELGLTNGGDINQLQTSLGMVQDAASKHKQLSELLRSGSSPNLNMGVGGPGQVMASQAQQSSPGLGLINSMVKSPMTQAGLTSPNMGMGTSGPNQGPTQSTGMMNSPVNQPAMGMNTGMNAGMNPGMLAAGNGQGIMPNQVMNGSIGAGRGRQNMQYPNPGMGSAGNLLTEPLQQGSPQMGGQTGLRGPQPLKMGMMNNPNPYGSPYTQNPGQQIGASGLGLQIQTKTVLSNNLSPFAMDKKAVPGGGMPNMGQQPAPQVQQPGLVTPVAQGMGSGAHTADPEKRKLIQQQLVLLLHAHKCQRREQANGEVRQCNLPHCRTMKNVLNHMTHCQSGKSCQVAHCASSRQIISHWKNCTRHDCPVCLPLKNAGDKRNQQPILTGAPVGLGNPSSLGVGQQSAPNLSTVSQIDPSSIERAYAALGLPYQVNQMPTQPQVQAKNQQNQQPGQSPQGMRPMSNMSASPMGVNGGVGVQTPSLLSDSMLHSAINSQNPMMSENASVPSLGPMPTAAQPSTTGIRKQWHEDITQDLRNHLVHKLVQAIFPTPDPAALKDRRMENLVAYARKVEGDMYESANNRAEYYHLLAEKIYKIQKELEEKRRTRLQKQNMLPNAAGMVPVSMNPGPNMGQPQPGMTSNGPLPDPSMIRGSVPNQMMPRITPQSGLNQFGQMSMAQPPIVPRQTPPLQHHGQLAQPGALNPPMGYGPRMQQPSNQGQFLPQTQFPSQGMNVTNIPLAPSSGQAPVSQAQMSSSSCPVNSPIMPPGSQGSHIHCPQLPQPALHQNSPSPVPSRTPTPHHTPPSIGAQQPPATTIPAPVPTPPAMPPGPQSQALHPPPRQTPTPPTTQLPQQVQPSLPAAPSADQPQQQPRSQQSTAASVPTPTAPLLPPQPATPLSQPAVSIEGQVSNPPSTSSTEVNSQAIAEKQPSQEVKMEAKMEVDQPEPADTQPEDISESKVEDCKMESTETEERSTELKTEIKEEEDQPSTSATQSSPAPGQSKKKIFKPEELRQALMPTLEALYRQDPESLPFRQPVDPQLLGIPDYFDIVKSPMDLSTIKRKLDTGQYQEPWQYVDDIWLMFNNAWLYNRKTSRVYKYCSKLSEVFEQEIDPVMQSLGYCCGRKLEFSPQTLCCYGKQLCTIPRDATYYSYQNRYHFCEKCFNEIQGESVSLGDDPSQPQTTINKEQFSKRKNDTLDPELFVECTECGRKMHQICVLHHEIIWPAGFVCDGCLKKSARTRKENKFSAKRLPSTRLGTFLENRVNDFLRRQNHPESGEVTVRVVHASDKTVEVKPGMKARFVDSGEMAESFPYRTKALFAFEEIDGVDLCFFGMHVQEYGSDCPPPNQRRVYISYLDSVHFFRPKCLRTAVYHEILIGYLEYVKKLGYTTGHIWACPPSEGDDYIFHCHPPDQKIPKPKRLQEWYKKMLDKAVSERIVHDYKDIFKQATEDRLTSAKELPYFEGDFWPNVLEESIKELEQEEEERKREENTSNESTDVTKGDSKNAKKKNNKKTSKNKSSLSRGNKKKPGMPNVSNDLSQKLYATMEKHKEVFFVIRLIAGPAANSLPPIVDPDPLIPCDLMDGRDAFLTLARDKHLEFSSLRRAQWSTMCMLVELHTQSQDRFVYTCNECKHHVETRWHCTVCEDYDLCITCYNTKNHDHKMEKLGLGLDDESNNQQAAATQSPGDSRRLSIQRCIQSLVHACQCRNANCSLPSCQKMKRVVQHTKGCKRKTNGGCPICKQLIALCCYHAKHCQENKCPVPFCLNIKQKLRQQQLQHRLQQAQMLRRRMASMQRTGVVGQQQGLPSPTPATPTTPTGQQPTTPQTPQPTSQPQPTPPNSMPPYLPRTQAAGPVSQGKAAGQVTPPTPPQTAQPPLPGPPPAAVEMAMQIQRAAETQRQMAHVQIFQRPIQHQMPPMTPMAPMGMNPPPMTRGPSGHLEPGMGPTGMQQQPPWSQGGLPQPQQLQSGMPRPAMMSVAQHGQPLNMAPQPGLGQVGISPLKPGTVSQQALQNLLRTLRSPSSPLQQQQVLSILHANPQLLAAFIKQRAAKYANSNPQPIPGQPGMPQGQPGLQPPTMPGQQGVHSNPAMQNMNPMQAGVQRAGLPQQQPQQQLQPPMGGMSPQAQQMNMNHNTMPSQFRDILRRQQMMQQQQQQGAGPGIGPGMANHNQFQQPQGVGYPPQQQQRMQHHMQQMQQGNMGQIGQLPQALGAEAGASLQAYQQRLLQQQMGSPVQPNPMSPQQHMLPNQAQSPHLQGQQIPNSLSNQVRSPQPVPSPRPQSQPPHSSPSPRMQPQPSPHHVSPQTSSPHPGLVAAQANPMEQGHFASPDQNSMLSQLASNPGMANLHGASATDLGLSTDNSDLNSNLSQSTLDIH
Sequence of Histone acetyltransferase GCN5 (Q03330 whole entry): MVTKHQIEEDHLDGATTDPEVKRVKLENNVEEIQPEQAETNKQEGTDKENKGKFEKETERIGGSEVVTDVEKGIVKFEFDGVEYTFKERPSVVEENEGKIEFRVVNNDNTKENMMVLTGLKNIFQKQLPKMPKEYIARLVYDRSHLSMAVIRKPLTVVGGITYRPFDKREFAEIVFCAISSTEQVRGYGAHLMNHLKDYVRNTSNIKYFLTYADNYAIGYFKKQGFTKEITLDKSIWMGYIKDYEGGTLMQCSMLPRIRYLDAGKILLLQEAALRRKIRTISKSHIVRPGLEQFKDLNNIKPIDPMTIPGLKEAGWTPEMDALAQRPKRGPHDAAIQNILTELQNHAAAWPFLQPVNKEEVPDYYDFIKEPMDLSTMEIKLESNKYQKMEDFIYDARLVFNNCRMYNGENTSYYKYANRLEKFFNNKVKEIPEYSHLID
Sequence of Histone acetyltransferase GCN5 (Saccharomyces cerevisiae S288c) (Q03330 whole entry): as above

O=S1(=O)C=C(Sc2nnc(-c3ccccc3)o2)c2ccccc21
Activity [1]: Active | Activity [2]: Not Active | Activity [3]: Active | IC50 ([4]; read-out: IC50): 11 µM | Activity [5]: Active | Activity [6]: Not Active | IC50 ([7]; read-out: IC50): 11 µM | Activity [8]: Active | Activity [9]: Active | Activity [10]: Not Active | Activity [11]: Not Active

O=S(=O)(Nc1cc(Sc2nc[nH]n2)c(O)c2ccccc12)c1ccc(Br)cc1
Activity [1]: Active | Activity [2]: Not Active | Activity [3]: Active | IC50 ([4]; read-out: IC50): 5.2 µM | Activity [5]: Active | Activity [6]: Not Active | IC50 ([7]; read-out: IC50): 1.1 µM | Activity [8]: Active | Activity [9]: Active | Activity [10]: Not Active | Activity [11]: Not Active

O=S1(=O)C=C(Sc2nnc(-c3ccncc3)o2)c2ccccc21
Activity [1]: Active | Activity [2]: Not Active | Activity [3]: Active | IC50 ([4]; read-out: IC50): 3.7 µM | Activity [5]: Active | Activity [6]: Not Active | IC50 ([7]; read-out: IC50): 6.2 µM | Activity [8]: Active | Activity [9]: Active | Activity [10]: Not Active | Activity [11]: Not Active

Cc1ccc(-c2nc(N)s[n+]2-c2ccccc2)cc1.[Br-]
Activity [1]: Active | Activity [2]: Not Active | Activity [3]: Active | IC50 ([4]; read-out: IC50): 5.3 µM | Activity [5]: Active | Activity [6]: Not Active | IC50 ([7]; read-out: IC50): 1.8 µM | Activity [8]: Active | Activity [9]: Active | Activity [10]: Not Active | Activity [11]: Not Active

O=C(O)CSc1cc(NS(=O)(=O)c2ccc(Br)cc2)c2ccccc2c1O
IC50 [12]: Not Active | Activity [2]: Not Active | Activity [3]: Active | IC50 ([4]; read-out: IC50): 1.2 µM | IC50 ([13]; read-out: IC50): 0.13 µM | Activity [6]: Not Active | IC50 ([7]; read-out: IC50): 0.33 µM | Activity [8]: Active | Activity [10]: Active | Activity [11]: Not Active

C=C(C)[C@@H](CC=C(C)C)C[C@@]12C[C@@H](CC=C(C)C)C(C)(C)[C@@](CC=C(C)C)(C(=O)C(C(=O)c3ccc(O)c(O)c3)=C1O)C2=O [GARCINOL]
Activity [3]: inactive | IC50 ([4]; read-out: IC50): 2.6 µM | Activity [5]: inactive | IC50 ([7]; read-out: IC50): 1.7 µM | Activity [8]: inactive

O=S1(=O)C=C(Sc2nnnn2-c2ccccc2)c2ccccc21
Activity [1]: Active | Activity [2]: Not Active | Activity [3]: Active | IC50 ([4]; read-out: IC50): 20 µM | Activity [5]: Active | Activity [6]: Not Active | Activity [8]: Active | Activity [9]: Active | Activity [10]: Not Active | Activity [11]: Not Active

O=[N+]([O-])c1c(Sc2nnnn2-c2ccccc2)cc(Cl)c2nonc12
Activity [1]: Active | IC50 ([12]; read-out: IC50): 2.3 µM | Activity [2]: Not Active | Activity [3]: Active | IC50 ([4]; read-out: IC50): 1.6 µM | Activity [5]: Active | IC50 ([13]; read-out: IC50): 0.77 µM | Activity [6]: Not Active | IC50 ([7]; read-out: IC50): 1.1 µM | Activity [8]: Active | Activity [9]: Active | Activity [10]: Not Active | Activity [11]: Not Active

CNc1nc(-c2ccccc2)[n+](-c2ccc(C)cc2)s1.[Br-]
Activity [1]: Active | Activity [2]: Not Active | Activity [3]: Active | IC50 ([4]; read-out: IC50): 8.1 µM | Activity [5]: Active | Activity [6]: Not Active | IC50 ([7]; read-out: IC50): 2 µM | Activity [8]: Active | Activity [9]: Active | Activity [10]: Not Active | Activity [11]: Not Active

OC(Cn1cncn1)(Cn1cncn1)c1ccc(F)cc1F [FLUCONAZOLE]
IC50 [12]: Not Active | Activity [3]: inactive | IC50 [4]: Not Active | Activity [5]: inactive | IC50 [13]: Not Active | IC50 [7]: Not Active | Activity [8]: inactive

COc1ccc(-c2nnc(SC3CC(=O)N(c4ccc(Cl)cc4)C3=O)[nH]2)cc1 (stereo not given)
Activity [1]: Active | Activity [2]: Not Active | Activity [3]: Active | IC50 ([4]; read-out: IC50): 6.7 µM | Activity [5]: Active | Activity [6]: Not Active | IC50 ([7]; read-out: IC50): 2.8 µM | Activity [8]: Active | Activity [9]: Active | Activity [10]: Not Active | Activity [11]: Not Active

Cc1ccc(N2C(=O)CC(Sc3nncn3-c3ccccc3)C2=O)cc1 (stereo not given)
Activity [1]: Active | IC50 ([12]; read-out: IC50): 11 µM | Activity [2]: Not Active | Activity [3]: Active | IC50 ([4]; read-out: IC50): 27 µM | Activity [5]: Active | IC50 ([13]; read-out: IC50): 8.6 µM | Activity [6]: Not Active | IC50 ([7]; read-out: IC50): 9.8 µM | Activity [8]: Active | Activity [9]: Active | Activity [10]: Not Active | Activity [11]: Not Active

CC(C)(C)c1ccc(S(=O)(=O)Nc2ccc(O)c(Cl)c2)cc1
Activity [1]: inactive | IC50 ([12]; read-out: IC50): 75 µM | Activity [2]: Not Active | Activity [6]: Not Active | Activity [9]: inactive | Activity [10]: Not Active | Activity [11]: Not Active

Nc1ncnc2[nH]c(Sc3c([N+](=O)[O-])cc(Br)c4nsnc34)nc12
Activity [1]: Active | IC50 ([12]; read-out: IC50): 3.2 µM | Activity [2]: Not Active | Activity [6]: Not Active | Activity [9]: Active | Activity [10]: Not Active | Activity [11]: Not Active

CCN(CC)c1ccc2c(C)c(-c3ccc(N4C(=O)C=CC4=O)cc3)c(=O)oc2c1
Activity [3]: Active | IC50 ([4]; read-out: IC50): 1.1 µM | Activity [5]: Active | IC50 ([13]; read-out: IC50): 0.26 µM | IC50 ([7]; read-out: IC50): 0.26 µM | Activity [8]: Active

O=[N+]([O-])c1ccccc1-c1nnc(SC2=CS(=O)(=O)c3ccccc32)o1
Activity [1]: Active | IC50 ([12]; read-out: IC50): 5.7 µM | Activity [2]: Not Active | Activity [6]: Not Active | Activity [9]: Active | Activity [10]: Not Active | Activity [11]: Not Active

O=S(=O)(Nc1cc(Sc2nc3ccccc3s2)c(O)c2ccccc12)c1ccccc1
Activity [1]: Active | IC50 ([12]; read-out: IC50): 9.9 µM | Activity [2]: Not Active | Activity [6]: Not Active | Activity [9]: Active | Activity [10]: Not Active | Activity [11]: Not Active

O=[N+]([O-])c1ccc(Sc2nnc(-c3ccccc3)o2)c2nonc12
Activity [1]: Active | IC50 ([12]; read-out: IC50): 1.1 µM | Activity [2]: Not Active | Activity [6]: Not Active | Activity [9]: Active | Activity [10]: Not Active | Activity [11]: Not Active
